# Published values from different studies.
# Protocols differ between the studies behind these lines.
# CA9: Carbonic anhydrase 9 (CA9, Homo sapiens, UniProt Q16790)
# HRH1: Histamine H1 receptor (HRH1, Homo sapiens, UniProt P35367)
# MAOB: Amine oxidase [flavin-containing] B (MAOB, Homo sapiens, UniProt P27338)
# PADI4: Protein-arginine deiminase type-4 (PADI4, Homo sapiens, UniProt Q9UM07)
# PKN1: Serine/threonine-protein kinase N1 (PKN1, Homo sapiens, UniProt Q16512)
SMILES,target,test,test system,conditions,quantity,value
CCOC(=O)C1CSc2[nH]c(=O)sc2C1c1cn(-c2ccccc2)nc1-c1ccc(OC)cc1 (stereo not shown),CA9,"enzyme activity, inhibitor",,10 µM,inhibition,84.9%
CN1CCC(=C2c3ccccc3CCc3ccccc32)CC1,HRH1,binding,,,koff,8.33e-05 s⁻¹
CN(C)C1CCN(CC#Cc2nn(C3CCCC3)c3nc(NCc4ccccc4)ncc23)C1 (stereo not shown),"Tyrosine-protein kinase HCK (HCK, Homo sapiens, UniProt P08631)","enzyme activity, inhibitor, FRET",,0.1 µM,inhibition,2%
O=C1NC(=S)C(=Cc2cn(-c3ccccc3)nc2-c2ccc(Br)cc2)S1,CA9,"enzyme activity, inhibitor",,10 nM,inhibition,12%
O=C(Nc1ccc(N2C(=O)c3ccccc3C2=O)c(Cl)c1)c1ncccc1O,"Metabotropic glutamate receptor 1 (GRM1, Homo sapiens, UniProt Q13255)","calcium signal, positive allosteric modulator",T-REx-293,,Emax,106%
O=C(Nc1cccc(Cl)c1)c1ccc([N+](=O)[O-])cc1Cl,MAOB,"enzyme activity, inhibitor",,"1 µM, 20 min",inhibition,36%
N=C(CF)NCCC[C@H](NC(=O)c1ccccc1C(=O)O)c1nn[nH]n1,PADI4,"enzyme activity, inhibitor",,,kinact/KI,780 M⁻¹ s⁻¹
O=C(Nc1ccc([N+](=O)[O-])cc1)c1cc(Cl)ccc1O,MAOB,"enzyme activity, inhibitor",,"1 µM, 20 min",inhibition,66%
Cl.Cl.c1cc(-c2cnn3cc(-c4ccc(OCCN5CCCCC5)cc4)cnc23)ccn1,PKN1,"enzyme activity, inhibitor",,1 µM,activity vs control,32%
CN1CCC(=C(c2ccccc2)c2ccccc2)CC1,HRH1,binding,,,koff,0.00583 s⁻¹
CCOc1ccc(C(=O)Nc2ccc(Br)cc2)cc1OCC,MAOB,"enzyme activity, inhibitor",,"1 µM, 20 min",inhibition,13%
CN1CCC(=C2c3ccccc3CCc3cccnc32)CC1,HRH1,binding,,,kon,533000 M⁻¹ s⁻¹
N=C(CCl)NCCC[C@H](NC(=O)c1ccccc1)c1nn[nH]n1,PADI4,"enzyme activity, inhibitor",,,kinact/KI,287 M⁻¹ s⁻¹
O=C(Nc1ccc([N+](=O)[O-])cc1Cl)c1ccccc1O,MAOB,"enzyme activity, inhibitor",,"1 µM, 20 min",inhibition,14%
CC#CC(=O)Nc1cc2c(Nc3ccc(F)c(Cl)c3)ncnc2cn1,PKN1,"enzyme activity, inhibitor",,1 µM,activity vs control,81%
O=C(Nc1ccc([N+](=O)[O-])cc1Cl)c1ccc2c(c1)OCO2,MAOB,"enzyme activity, inhibitor",,"1 µM, 20 min",inhibition,62%
CN(C)CCOC1c2ccccc2C=Cc2ccccc21,HRH1,binding,,,koff,0.00015 s⁻¹
N=C(N)NCCC[C@H](NC(=O)[C@H](CC(=O)O)NC(=O)[C@H](Cc1c[nH]c2ccccc12)NC(=O)[C@H](CCCNC(=N)N)NC(=O)[C@@H](N)Cc1ccccc1)C(=O)N[C@@H](Cc1ccccc1)C(=O)NCC(=O)O,"Melanocortin receptor 5 (Mus musculus, UniProt P41149)","cAMP, agonist",HEK293,,Emax,90%
Cc1ccc2c(=O)c3ccccc3n(CCCN)c2c1C.O=C(O)/C=C\C(=O)O,PKN1,"enzyme activity, inhibitor",,1 µM,activity vs control,64%
COc1cc(NC(C)=O)c(Cl)cc1C(=O)Nc1nccs1,"Endothelin receptor type B (EDNRB, Homo sapiens, UniProt P24530)",cell-free assay,,10 µM,inhibition,-13.1%
Cc1cc(N)ccc1NC(=O)c1ccccc1,MAOB,"enzyme activity, inhibitor",,"1 µM, 20 min",inhibition,-2%
Cc1ccc(-c2nn(-c3ccccc3)cc2C2c3sc(=O)[nH]c3SC3C(=O)N(c4ccccc4)C(=O)C32)cc1 (stereo not shown),CA9,"enzyme activity, inhibitor",,10 nM,inhibition,17.8%
CN1CCC(C2c3ccccc3CCc3ccccc32)CC1,HRH1,binding,,,kon,717000 M⁻¹ s⁻¹
N=C(CCl)NCCC[C@H](NC(=O)c1ccccc1C(=O)O)c1nn[nH]n1,PADI4,"enzyme activity, inhibitor",,,kinact/KI,2660 M⁻¹ s⁻¹
CCOC(=O)C1CSc2[nH]c(=O)sc2C1c1cn(-c2ccccc2)nc1-c1ccc(C)cc1 (stereo not shown),CA9,"enzyme activity, inhibitor",,1 µM,inhibition,61.4%
NNCCc1ccc(NC(=O)CCCc2ccccc2)cc1,MAOB,"enzyme activity, inhibitor",,,KI (inactivation),6.5 µM
CCC(=O)N1CCN(c2ccc(-n3c(=O)ccc4cnc5ccc(-c6cnc7ccccc7c6)cc5c43)cc2C(F)(F)F)CC1,PKN1,"enzyme activity, inhibitor",,1 µM,activity vs control,97%
N#Cc1ccc(NC(=O)c2ccccc2O)cc1,MAOB,"enzyme activity, inhibitor",,"1 µM, 20 min",inhibition,32%
CCOC(=O)C1CSc2[nH]c(=O)sc2C1c1cn(-c2ccccc2)nc1-c1ccccc1 (stereo not shown),CA9,"enzyme activity, inhibitor",,10 nM,inhibition,15.6%
COc1cc2c(CCNC(C)=O)c[nH]c2cc1O,"Sulfotransferase 1A1 (SULT1A1, Homo sapiens, UniProt P50225)","enzyme activity, substrate",,pH 7,Km,8.2 µM
CC(C)(C)n1nnc([C@H](CCCNC(=N)CF)NC(=O)c2ccc(-c3ccccc3)cc2)n1,PADI4,"enzyme activity, inhibitor",,,kinact/KI,20.8 M⁻¹ s⁻¹
CN1CCN(C2c3ccccc3C=Cc3ccccc32)CC1,HRH1,binding,,,koff,0.000583 s⁻¹
CCOc1ccc(C(=O)Nc2ccc([N+](=O)[O-])cc2C(F)(F)F)cc1OCC,MAOB,"enzyme activity, inhibitor",,"1 µM, 20 min",inhibition,62%
CC(C)(C)n1nnc([C@H](CCCNC(=N)CCl)NC(=O)c2ccc(-c3ccccc3)cc2)n1,PADI4,"enzyme activity, inhibitor",,,kinact/KI,102 M⁻¹ s⁻¹
CCOC(=O)C1CSc2[nH]c(=O)sc2C1c1cn(-c2ccccc2)nc1-c1ccc(Cl)cc1 (stereo not shown),CA9,"enzyme activity, inhibitor",,0.1 µM,inhibition,36%
C=CC(=O)Nc1cc(N2CCN(CC)CC2)ccc1Nc1cc(N(C)C(=O)Nc2c(Cl)c(OC)cc(OC)c2Cl)ncn1,PKN1,"enzyme activity, inhibitor",,1 µM,activity vs control,103%
O=C(c1ccc(Cl)cc1)N(Cc1ccccc1)C1CCCCC1,"Muscarinic acetylcholine receptor M4 (CHRM4, Homo sapiens, UniProt P08173)",cell-free assay,,10 µM,inhibition,7.1%
CN(C)c1ccc(-c2nc3ncc(Cl)c(N4CCN(CC(=O)Nc5nccs5)CC4)c3[nH]2)cc1,PKN1,"enzyme activity, inhibitor",,1 µM,activity vs control,32%
N=C(CF)NCCC[C@H](NC(=O)c1ccccc1)c1nn[nH]n1,PADI4,"enzyme activity, inhibitor",,,kinact/KI,67.5 M⁻¹ s⁻¹
CN(C)CCOc1ccc(-c2nc(-c3ccncc3)c(-c3ccc4c(c3)CC/C4=N\O)[nH]2)cc1,PKN1,"enzyme activity, inhibitor",,1 µM,activity vs control,95%
CC(C)(O)[C@H]1CC[C@H](Nc2ccc3ncc(-c4cccc(C(F)(F)F)c4)n3n2)CC1,"Receptor-interacting serine/threonine-protein kinase 3 (RIPK3, Homo sapiens, UniProt Q9Y572)","enzyme activity, inhibitor",,1 µM,remaining activity,80.6%
Cn1c(=O)n(-c2ccc(C(C)(C)C#N)cc2)c2c3cc(-c4cnc5ccccc5c4)ccc3ncc21,PKN1,"enzyme activity, inhibitor",,1 µM,activity vs control,84%
CCOC(=O)C1CSc2[nH]c(=O)sc2C1c1cn(-c2ccccc2)nc1-c1ccc(Br)cc1 (stereo not shown),CA9,"enzyme activity, inhibitor",,1 µM,inhibition,61%
